Data from ChEMBL document CHEMBL1125793 (J Med Chem, 1991).

How the values were obtained:
Angiotensin II receptor [1] = target: T1, Angiotensin II receptor (Rattus norvegicus, UniProt P29089+P25095+P35351); test: Binding affinity against Angiotensin II receptor, from rat adrenal gland; assay type: tissue-based
T1 sequence (P29089 whole entry): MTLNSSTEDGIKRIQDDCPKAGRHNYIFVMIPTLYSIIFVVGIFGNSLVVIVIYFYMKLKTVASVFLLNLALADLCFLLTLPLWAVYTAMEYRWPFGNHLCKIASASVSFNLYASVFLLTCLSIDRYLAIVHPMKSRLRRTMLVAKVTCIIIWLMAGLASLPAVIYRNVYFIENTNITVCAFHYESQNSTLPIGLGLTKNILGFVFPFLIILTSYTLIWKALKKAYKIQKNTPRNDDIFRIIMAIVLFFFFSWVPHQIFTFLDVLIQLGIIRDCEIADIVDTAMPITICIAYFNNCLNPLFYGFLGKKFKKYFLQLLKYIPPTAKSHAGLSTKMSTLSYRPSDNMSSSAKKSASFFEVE
T1 sequence (P25095 whole entry): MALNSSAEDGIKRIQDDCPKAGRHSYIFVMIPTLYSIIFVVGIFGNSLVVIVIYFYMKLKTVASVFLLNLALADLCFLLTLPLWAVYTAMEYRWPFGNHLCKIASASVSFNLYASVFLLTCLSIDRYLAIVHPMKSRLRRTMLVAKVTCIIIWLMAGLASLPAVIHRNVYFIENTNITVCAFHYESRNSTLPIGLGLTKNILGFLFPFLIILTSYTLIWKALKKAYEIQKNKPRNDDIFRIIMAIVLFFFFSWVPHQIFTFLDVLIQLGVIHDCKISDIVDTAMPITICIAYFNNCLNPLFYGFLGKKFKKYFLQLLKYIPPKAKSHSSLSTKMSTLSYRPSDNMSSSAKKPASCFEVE
T1 sequence (P35351 whole entry): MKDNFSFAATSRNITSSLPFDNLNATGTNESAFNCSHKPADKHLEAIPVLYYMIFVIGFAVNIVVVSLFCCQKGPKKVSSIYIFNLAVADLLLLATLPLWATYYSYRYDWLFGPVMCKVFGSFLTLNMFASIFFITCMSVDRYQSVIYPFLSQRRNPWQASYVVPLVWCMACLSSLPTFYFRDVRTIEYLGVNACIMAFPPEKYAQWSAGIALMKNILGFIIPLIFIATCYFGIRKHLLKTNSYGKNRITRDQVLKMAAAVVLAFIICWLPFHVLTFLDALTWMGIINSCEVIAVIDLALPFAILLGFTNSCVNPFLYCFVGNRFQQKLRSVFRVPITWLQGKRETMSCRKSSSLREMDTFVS

Angiotensin II receptor [2] = target: T1, Angiotensin II receptor; test: Binding affinity for rat brain Angiotensin II receptor
[3] = target: T2, Angiotensin II receptor (Rattus norvegicus) (UniProt P29089+P25095+P35351); test: Inhibitory activity against Angiotensin II receptor, from rat adrenal gland at a concentration of 10 uM; assay type: tissue-based
How it was run: (§1)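 Displacement of 125I-Ang II ([…]) from rat adrenal membrane fraction, with test agent at a single 10 μM. Buffer was Tris-HCl, NaCl, 5 mM DTT and BSA; incubation 30 min at 22–25 °C in duplicate.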

[4] = target: T2, Angiotensin II receptor (Rattus norvegicus); test: Inhibitory activity against angiotensin II receptor at a concentration of 10 uM in rat; how it was run: as §1

Compound | IC50 (Angiotensin II receptor [1]) [nM] | further results
O=C(O)[C@@H]1Cc2c(ncn2Cc2ccc(C(F)(F)F)cc2)CN1C(=O)C(c1ccccc1)c1ccccc1 | 190 | IC50 (Angiotensin II receptor [2]): 800 nM
COc1ccc(Cn2cnc3c2CC(CO)N(C(=O)C(c2ccccc2)c2ccccc2)C3)cc1C (stereo not drawn) | 370 | IC50 (Angiotensin II receptor [2]): 130 nM
O=C(O)[C@@H]1Cc2c(ncn2CCC23CC4CC(CC(C4)C2)C3)CN1C(=O)C(c1ccccc1)c1ccccc1 | 130 | IC50 (Angiotensin II receptor [2]): 170 nM
O=C(O)C1Cc2c(ncn2Cc2ccccc2)CN1C(=O)c1ccccc1 (stereo not drawn) |  | inhibition [3]: 12%
CC(=O)N1Cc2ncn(Cc3ccccc3)c2CC1C(=O)O (stereo not drawn) |  | inhibition [3]: 4%
Cc1cccc(Cn2cnc3c2C[C@@H](C(=O)O)N(C(=O)C(c2ccccc2)c2ccccc2)C3)c1 | 150 | IC50 (Angiotensin II receptor [2]): 1600 nM
O=C(O)[C@@H]1Cc2c(ncn2CCCc2ccccc2)CN1C(=O)C(c1ccccc1)c1ccccc1 | 700 | IC50 (Angiotensin II receptor [2]): 400 nM
O=C(O)C1Cc2c(ncn2Cc2ccccc2)CN1C(=O)C1c2ccccc2-c2ccccc21 (stereo not drawn) | 8000 | IC50 (Angiotensin II receptor [2]): 19000 nM
O=C(O)C1Cc2c(ncn2Cc2ccccc2)CN1C(=O)C(c1ccccc1)c1ccccc1 (stereo in doubt; 18a) | 440 | IC50 (Angiotensin II receptor [2]): 3800 nM
O=C(O)C1Cc2ncn(Cc3ccccc3)c2CN1C(=O)/C=C/c1ccccc1 (stereo not drawn) | 29000 | 
O=C(Cc1ccccc1)N1Cc2ncn(Cc3ccccc3)c2CC1CO (stereo not drawn) | 5200 | 
O=C(O)C1Cc2c(ncn2Cc2ccccc2)CN1C(=O)Nc1ccccc1 (stereo not drawn) | 2100 | 
COc1ccc(Cn2cnc3c2C[C@@H](C(=O)O)N(C(=O)C(c2ccccc2)C2CCCCC2)C3)cc1C (stereo partly drawn) | 85 | 
Cc1ccc(S(=O)(=O)N2Cc3ncn(Cc4ccccc4)c3CC2C(=O)O)cc1 (stereo not drawn) | 4200 | 
O=C(C(c1ccccc1)c1ccccc1)N1CCc2c(ncn2Cc2ccccc2)C1 | 6100 | 
O=C(O)C1Cc2c(ncn2Cc2ccccc2)CN1C(=O)OCc1ccccc1 (stereo in doubt; 7a) | 4200 | 
O=C(O)C1Cc2ncn(Cc3ccccc3)c2CN1C(=O)Nc1ccccc1 (stereo not drawn) |  | inhibition [3]: 24%

Compound | IC50 (Angiotensin II receptor [1]) [nM] | further results
COc1ccc(Cn2cnc3c2C[C@@H](C(=O)O)N(C(=O)C2c4ccccc4-c4ccccc42)C3)cc1C |  | inhibition [4]: 27%
O=C(O)C1Cc2c(ncn2Cc2ccccc2)CN1C(=O)OCc1ccccc1 (stereo in doubt; 7) | 14000 | 
COc1ccc(Cn2cnc3c2C[C@@H](C(=O)O)N(C(=O)C(C)c2ccccc2)C3)cc1C (stereo partly drawn) | 560 | 
CN(C(=O)N1Cc2ncn(Cc3ccccc3)c2CC1CO)c1ccccc1 (stereo not drawn) | 1600 | 
O=C(O)C1Cc2c(ncn2Cc2ccccc2)CN1C(=O)c1cccc2ccccc12 (stereo not drawn) | 9800 | 
COc1ccc(Cn2cnc3c2C[C@@H](C(=O)O)N(C(=O)C2(c4ccccc4)CCCCC2)C3)cc1C | 110 | 
O=C(O)[C@@H]1Cc2c(ncn2Cc2ccc3ccccc3c2)CN1C(=O)C(c1ccccc1)c1ccccc1 | 270 | 
COc1ccc(Cn2cnc3c2C[C@@H](C(=O)O)N(C(=O)N(C)c2ccccc2)C3)cc1C | 140 | 
O=C(O)C1Cc2c(ncn2Cc2ccccc2)CN1C(=O)C(c1ccc(Cl)cc1)c1ccc(Cl)cc1 (stereo not drawn) | 6800 | IC50 (Angiotensin II receptor [2]): 8200 nM
COc1ccc(Cn2cnc3c2C[C@@H](C(=O)O)N(C(=O)C(c2ccc(Cl)cc2)c2ccc(Cl)cc2)C3)cc1C | 2400 | 
Cc1cc(Cn2cnc3c2CC(CO)N(C(=O)C(c2ccccc2)c2ccccc2)C3)ccc1N(C)C (stereo not drawn) | 200 | 
O.O=C(O)[C@@H]1Cc2c(ncn2CC2CCCCC2)CN1C(=O)C(c1ccccc1)c1ccccc1 | 340 | 
O=C(O)[C@@H]1Cc2c(ncn2CCC2CCCCC2)CN1C(=O)C(c1ccccc1)c1ccccc1 | 240 | 
Cc1cc(Cn2cnc3c2CC(CO)N(C(=O)C(c2ccccc2)c2ccccc2)C3)ccc1[N+](=O)[O-] (stereo not drawn) | 2000 | 
NC(=O)C1Cc2c(ncn2Cc2ccccc2)CN1C(=O)Nc1ccccc1 (stereo not drawn) |  | inhibition [3]: 14%
Nc1ccc(C(C(=O)N2Cc3ncn(Cc4ccccc4)c3CC2C(=O)O)c2ccc(N)cc2)cc1 (stereo not drawn) | 8400 | 
Cc1cc(Cn2cnc3c2C[C@@H](C(=O)O)N(C(=O)C(c2ccccc2)c2ccccc2)C3)ccc1N(C)C | 34 | IC50 (Angiotensin II receptor [2]): 210 nM
